Laboratory results from ChEMBL document CHEMBL5385966, “Synthesis and biological evaluation of new naphthalimide-thiourea derivatives as potent antimicrobial agents active against multidrug-resistant Staphylococcus aureus and Mycobacterium tuberculosis” (RSC Med Chem, 2024).
≈ marks a conversion by molar mass, not a printed value. Calls of active or inactive are those of the source. The calls are words filed in the database; no cut-off is given here.

What was measured:
[1] = test system: Staphylococcus aureus; experiment: Antibacterial activity against Staphylococcus aureus ATCC 29213 assessed as bacterial growth inhibition incubated for 16 to 18 hrs by CLSI based antibiotic susceptibility testing method; format: functional; conditions: time 16-18 hrs
In short: (§1)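 Broth microdilution in cation-adjusted Mueller-Hinton broth. Compounds were tested at […], with levofloxacin as reference and medium-only controls. Plates were incubated at 37 °C for 16-18 h. MIC was the lowest concentration with no visible growth; three independent determinations, each in duplicate.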

[2] = test system: Mycobacterium tuberculosis; experiment: Antimycobacterial activity against Mycobacterium tuberculosis H37Rv ATCC 27294 assessed as bacterial growth inhibition incubated for 7 days by resazurin dye based broth microdilution method; format: functional; conditions: H37Rv ATCC 27294, 168 h, time 7 day
In short: (§2)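 Broth microdilution in Middlebrook 7H9 with 10% ADC-Tween-80 (0.2% glycerol, 0.05% Tween-80), inoculum ~10⁶ cfu/mL. Compounds came from 10 mg/mL DMSO stocks and were tested as two-fold serial dilutions at 37 °C, 7 days for M. tuberculosis H37Rv and 72 h for NTM. Growth was read visually with PrestoBlue resazurin dye; MIC was the lowest concentration preventing growth. Triplicate determinations, each in duplicate.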

[3] = test system: Escherichia coli; experiment: Antibacterial activity against Escherichia coli ATCC 25922 assessed as bacterial growth inhibition incubated for 16 to 18 hrs by CLSI based antibiotic susceptibility testing method; format: functional, organism-based; conditions: time 16-18 hrs; in short: as §1
[4] = test system: Klebsiella pneumoniae; experiment: Antibacterial activity against Klebsiella pneumoniae BAA 1705 assessed as bacterial growth inhibition incubated for 16 to 18 hrs by CLSI based antibiotic susceptibility testing method; format: functional, organism-based; conditions: time 16-18 hrs; in short: as §1
[5] = test system: Acinetobacter baumannii; experiment: Antibacterial activity against Acinetobacter baumannii BAA 1605 assessed as bacterial growth inhibition incubated for 16 to 18 hrs by CLSI based antibiotic susceptibility testing method; format: functional, organism-based; conditions: time 16-18 hrs; in short: as §1
[6] = test system: Pseudomonas aeruginosa; experiment: Antibacterial activity against Pseudomonas aeruginosa ATCC 27853 assessed as bacterial growth inhibition incubated for 16 to 18 hrs by CLSI based antibiotic susceptibility testing method; format: functional, organism-based; conditions: time 16-18 hrs; in short: as §1
[7] = test system: Mycobacteroides abscessus; experiment: Antimycobacterial activity against Mycobacterium abscessus ATCC 19977 assessed as bacterial growth inhibition incubated for 72 hrs by resazurin dye based broth microdilution method; format: functional, organism-based; in short: as §2
[8] = test system: Mycolicibacterium fortuitum; experiment: Antimycobacterial activity against Mycobacterium fortuitum ATCC 6841 assessed as bacterial growth inhibition incubated for 72 hrs by resazurin dye based broth microdilution method; format: functional, organism-based; in short: as §2
[9] = test system: Mycobacteroides chelonae; experiment: Antimycobacterial activity against Mycobacteroides chelonae ATCC 35752 assessed as bacterial growth inhibition incubated for 72 hrs by resazurin dye based broth microdilution method; format: functional, organism-based; in short: as §2

Structure (SMILES): O=C1c2cccc3cccc(c23)C(=O)N1CCN1CCN(C(=S)Nc2ccc(Cl)c(Cl)c2)CC1
- MIC [1]: > 64 µg/mL
- MIC [2]: > 64 µg/mL
- growth inhibition (GI) [3]: inactive
- growth inhibition (GI) [4]: inactive
- growth inhibition (GI) [5]: inactive
- growth inhibition (GI) [6]: inactive
- growth inhibition (GI) [7]: inactive
- growth inhibition (GI) [8]: inactive
- growth inhibition (GI) [9]: inactive

Structure (SMILES): O=C1c2cccc3cccc(c23)C(=O)N1CCN1CCN(C(=S)Nc2cccnc2)CC1
- MIC [1]: > 64 µg/mL
- MIC [2]: > 64 µg/mL
- growth inhibition (GI) [3]: inactive
- growth inhibition (GI) [4]: inactive
- growth inhibition (GI) [5]: inactive
- growth inhibition (GI) [6]: inactive
- growth inhibition (GI) [7]: inactive
- growth inhibition (GI) [8]: inactive
- growth inhibition (GI) [9]: inactive

Structure (SMILES): Cc1ccc(NC(=S)N2CCN(C(=O)CN3C(=O)c4cccc5cccc(c45)C3=O)CC2)cc1
- MIC [1]: > 64 µg/mL
- MIC [2]: 64 µg/mL (≈ 135 µM)
- growth inhibition (GI) [3]: inactive
- growth inhibition (GI) [4]: inactive
- growth inhibition (GI) [5]: inactive
- growth inhibition (GI) [6]: inactive
- growth inhibition (GI) [7]: inactive
- growth inhibition (GI) [8]: inactive
- growth inhibition (GI) [9]: inactive

Structure (SMILES): O=C1c2cccc3cccc(c23)C(=O)N1CCN1CCN(C(=S)Nc2cccc(Cl)c2)CC1
- MIC [1]: > 64 µg/mL
- MIC [2]: > 64 µg/mL
- growth inhibition (GI) [3]: inactive
- growth inhibition (GI) [4]: inactive
- growth inhibition (GI) [5]: inactive
- growth inhibition (GI) [6]: inactive
- growth inhibition (GI) [7]: inactive
- growth inhibition (GI) [8]: inactive
- growth inhibition (GI) [9]: inactive

Structure (SMILES): CCN=C(S)N1CCN(CCN2C(=O)c3cccc4cccc(c34)C2=O)CC1
- MIC [1]: > 64 µg/mL
- MIC [2]: 64 µg/mL (≈ 161 µM)
- growth inhibition (GI) [3]: inactive
- growth inhibition (GI) [4]: inactive
- growth inhibition (GI) [5]: inactive
- growth inhibition (GI) [6]: inactive
- growth inhibition (GI) [7]: inactive
- growth inhibition (GI) [8]: inactive
- growth inhibition (GI) [9]: inactive

Structure (SMILES): O=C1c2cccc3cccc(c23)C(=O)N1CCN1CCN(C(=S)Nc2ccccc2Cl)CC1
- MIC [1]: > 64 µg/mL
- MIC [2]: > 64 µg/mL
- growth inhibition (GI) [3]: inactive
- growth inhibition (GI) [4]: inactive
- growth inhibition (GI) [5]: inactive
- growth inhibition (GI) [6]: inactive
- growth inhibition (GI) [7]: inactive
- growth inhibition (GI) [8]: inactive
- growth inhibition (GI) [9]: inactive

Structure (SMILES): CC(C)NC(=S)N1CCN(CCN2C(=O)c3cccc4cccc(c34)C2=O)CC1
- MIC [1]: > 64 µg/mL
- MIC [2]: > 64 µg/mL
- growth inhibition (GI) [3]: inactive
- growth inhibition (GI) [4]: inactive
- growth inhibition (GI) [5]: inactive
- growth inhibition (GI) [6]: inactive
- growth inhibition (GI) [7]: inactive
- growth inhibition (GI) [8]: inactive
- growth inhibition (GI) [9]: inactive

Structure (SMILES): COc1ccc(NC(=S)N2CCN(CCN3C(=O)c4cccc5cccc(c45)C3=O)CC2)cc1
- MIC [1]: > 64 µg/mL
- MIC [2]: > 64 µg/mL
- growth inhibition (GI) [3]: inactive
- growth inhibition (GI) [4]: inactive
- growth inhibition (GI) [5]: inactive
- growth inhibition (GI) [6]: inactive
- growth inhibition (GI) [7]: inactive
- growth inhibition (GI) [8]: inactive
- growth inhibition (GI) [9]: inactive

Structure (SMILES): O=C(CN1C(=O)c2cccc3cccc(c23)C1=O)N1CCN(C(=S)Nc2ccc(Cl)cc2)CC1
- MIC [1]: > 64 µg/mL
- MIC [2]: 8 µg/mL (≈ 16.2 µM)
- growth inhibition (GI) [3]: inactive
- growth inhibition (GI) [4]: inactive
- growth inhibition (GI) [5]: inactive
- growth inhibition (GI) [6]: inactive
- growth inhibition (GI) [7]: inactive
- growth inhibition (GI) [8]: inactive
- growth inhibition (GI) [9]: inactive

Structure (SMILES): COc1ccc(NC(=S)N2CCN(C(=O)CCN3C(=O)c4cccc5cccc(c45)C3=O)CC2)cc1
- MIC [1]: > 64 µg/mL
- MIC [2]: 8 µg/mL (≈ 15.9 µM)
- growth inhibition (GI) [3]: inactive
- growth inhibition (GI) [4]: inactive
- growth inhibition (GI) [5]: inactive
- growth inhibition (GI) [6]: inactive
- growth inhibition (GI) [7]: inactive
- growth inhibition (GI) [8]: inactive
- growth inhibition (GI) [9]: inactive

Structure (SMILES): O=C(Nc1ccccc1)N1CCN(CCN2C(=O)c3cccc4cccc(c34)C2=O)CC1
- MIC [1]: 8 µg/mL (≈ 18.7 µM)
- MIC [2]: 32 µg/mL (≈ 74.7 µM)
- growth inhibition (GI) [3]: inactive
- growth inhibition (GI) [4]: inactive
- growth inhibition (GI) [5]: inactive
- growth inhibition (GI) [6]: inactive
- growth inhibition (GI) [7]: inactive
- growth inhibition (GI) [8]: inactive
- growth inhibition (GI) [9]: inactive

Structure (SMILES): O=C(CCN1C(=O)c2cccc3cccc(c23)C1=O)N1CCN(C(=S)Nc2ccccc2Cl)CC1
- MIC [1]: > 64 µg/mL
- MIC [2]: > 64 µg/mL
- growth inhibition (GI) [3]: inactive
- growth inhibition (GI) [4]: inactive
- growth inhibition (GI) [5]: inactive
- growth inhibition (GI) [6]: inactive
- growth inhibition (GI) [7]: inactive
- growth inhibition (GI) [8]: inactive
- growth inhibition (GI) [9]: inactive

Structure (SMILES): O=C(CN1C(=O)c2cccc3cccc(c23)C1=O)N1CCN(C(=S)Nc2cccc(Cl)c2)CC1
- MIC [1]: > 64 µg/mL
- MIC [2]: 32 µg/mL (≈ 64.9 µM)
- growth inhibition (GI) [3]: inactive
- growth inhibition (GI) [4]: inactive
- growth inhibition (GI) [5]: inactive
- growth inhibition (GI) [6]: inactive
- growth inhibition (GI) [7]: inactive
- growth inhibition (GI) [8]: inactive
- growth inhibition (GI) [9]: inactive

Structure (SMILES): Cc1ccc(NC(=S)N2CCN(CCN3C(=O)c4cccc5cccc(c45)C3=O)CC2)cc1
- MIC [1]: > 64 µg/mL
- MIC [2]: > 64 µg/mL
- growth inhibition (GI) [3]: inactive
- growth inhibition (GI) [4]: inactive
- growth inhibition (GI) [5]: inactive
- growth inhibition (GI) [6]: inactive
- growth inhibition (GI) [7]: inactive
- growth inhibition (GI) [8]: inactive
- growth inhibition (GI) [9]: inactive

Structure (SMILES): O=C(CN1C(=O)c2cccc3cccc(c23)C1=O)NC1CCN(C(=S)Nc2ccc(Cl)cc2)CC1
- MIC [1]: > 64 µg/mL
- MIC [2]: > 64 µg/mL
- growth inhibition (GI) [3]: inactive
- growth inhibition (GI) [4]: inactive
- growth inhibition (GI) [5]: inactive
- growth inhibition (GI) [6]: inactive
- growth inhibition (GI) [7]: inactive
- growth inhibition (GI) [8]: inactive
- growth inhibition (GI) [9]: inactive

Structure (SMILES): O=C1c2cccc3cccc(c23)C(=O)N1CCN1CCN(C(=S)NC23CC4CC(CC(C4)C2)C3)CC1
- MIC [1]: > 64 µg/mL
- MIC [2]: > 64 µg/mL
- growth inhibition (GI) [3]: inactive
- growth inhibition (GI) [4]: inactive
- growth inhibition (GI) [5]: inactive
- growth inhibition (GI) [6]: inactive
- growth inhibition (GI) [7]: inactive
- growth inhibition (GI) [8]: inactive
- growth inhibition (GI) [9]: inactive

Structure (SMILES): CCCCCCCNC(=S)N1CCN(CCN2C(=O)c3cccc4cccc(c34)C2=O)CC1
- MIC [1]: > 64 µg/mL
- MIC [2]: 64 µg/mL (≈ 137 µM)
- growth inhibition (GI) [3]: inactive
- growth inhibition (GI) [4]: inactive
- growth inhibition (GI) [5]: inactive
- growth inhibition (GI) [6]: inactive
- growth inhibition (GI) [7]: inactive
- growth inhibition (GI) [8]: inactive
- growth inhibition (GI) [9]: inactive

Structure (SMILES): O=C(CCN1C(=O)c2cccc3cccc(c23)C1=O)NC1CCN(C(=S)Nc2ccccc2)CC1
- MIC [1]: > 64 µg/mL
- MIC [2]: 64 µg/mL (≈ 132 µM)
- growth inhibition (GI) [3]: inactive
- growth inhibition (GI) [4]: inactive
- growth inhibition (GI) [5]: inactive
- growth inhibition (GI) [6]: inactive
- growth inhibition (GI) [7]: inactive
- growth inhibition (GI) [8]: inactive
- growth inhibition (GI) [9]: inactive

Structure (SMILES): O=C(CCN1C(=O)c2cccc3cccc(c23)C1=O)NC1CCN(C(=S)Nc2ccc(Cl)cc2)CC1
- MIC [1]: > 64 µg/mL
- MIC [2]: > 64 µg/mL
- growth inhibition (GI) [3]: inactive
- growth inhibition (GI) [4]: inactive
- growth inhibition (GI) [5]: inactive
- growth inhibition (GI) [6]: inactive
- growth inhibition (GI) [7]: inactive
- growth inhibition (GI) [8]: inactive
- growth inhibition (GI) [9]: inactive

Structure (SMILES): O=C(CCN1C(=O)c2cccc3cccc(c23)C1=O)N1CCN(C(=S)Nc2ccc(Cl)cc2)CC1
- MIC [1]: > 64 µg/mL
- MIC [2]: 64 µg/mL (≈ 126 µM)
- growth inhibition (GI) [3]: inactive
- growth inhibition (GI) [4]: inactive
- growth inhibition (GI) [5]: inactive
- growth inhibition (GI) [6]: inactive
- growth inhibition (GI) [7]: inactive
- growth inhibition (GI) [8]: inactive
- growth inhibition (GI) [9]: inactive

Structure (SMILES): O=C1c2cccc3cccc(c23)C(=O)N1CCN1CCN(C(=S)NC2CC2)CC1
- MIC [1]: > 64 µg/mL
- MIC [2]: > 64 µg/mL
- growth inhibition (GI) [3]: inactive
- growth inhibition (GI) [4]: inactive
- growth inhibition (GI) [5]: inactive
- growth inhibition (GI) [6]: inactive
- growth inhibition (GI) [7]: inactive
- growth inhibition (GI) [8]: inactive
- growth inhibition (GI) [9]: inactive
